What is called inhibition is the drop in the measured response relative to a control, in per cent. One may read the AUC(0-t) as the area under the concentration-time curve up to a stated or last time point. By AUC(0-inf) is commonly meant total exposure, with the tail of the curve extrapolated. A high value points to high exposure. Usually Cmax stands for the highest concentration seen after dosing. In general, Tmax refers to the time at which the peak concentration occurs. By half-life is commonly meant the time in which the quantity being followed falls by half. Read a low half-life as rapid decline. One may read the pIC50 as the IC50 on a negative log10 scale, so that one unit is a factor of ten.

pIC50: −log10 of the molar value. Calls of active or inactive are those of the source. No cut-off for these calls is given here.

The values below come from ChEMBL document CHEMBL1155878, “Substituted 6-phenyl-2-naphthols. Potent and selective nonsteroidal inhibitors of 17beta-hydroxysteroid dehydrogenase type 1 (17beta-HSD1): design, synthesis, biological evaluation, and pharmacokinetics” (J Med Chem, 2008).

Series [1] concerns the target T1, 17-beta-hydroxysteroid dehydrogenase type 1 (Homo sapiens) (UniProt P14061).
T1 sequence (whole entry): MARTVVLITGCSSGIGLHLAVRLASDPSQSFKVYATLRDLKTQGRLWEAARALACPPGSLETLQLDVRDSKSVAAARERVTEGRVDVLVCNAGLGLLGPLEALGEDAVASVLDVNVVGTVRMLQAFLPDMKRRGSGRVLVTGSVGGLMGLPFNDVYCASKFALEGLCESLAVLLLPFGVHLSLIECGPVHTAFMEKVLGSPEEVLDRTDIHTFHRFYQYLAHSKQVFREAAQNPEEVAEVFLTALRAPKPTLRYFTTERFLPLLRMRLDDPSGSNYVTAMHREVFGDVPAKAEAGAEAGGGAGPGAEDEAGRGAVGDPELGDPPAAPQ
The series can be described thus: Inhibition of human placental 17beta-HSD1 assessed as conversion of [3H]estrone to [3H]17beta-estradiol at 1 uM. The method in brief:
(§1)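 Cytosolic enzyme from human placenta, purified by ammonium sulfate precipitation, with NADH 500 µM. Incubated at 37 °C in 50 mM phosphate buffer with 20% glycerol and 1 mM EDTA, 1% DMSO final. Started with [3H]E1 (500 nM final) and stopped with HgCl2 after 10 min. Ether extraction, then HPLC with radioflow detection of E1/E2. Result is % inhibition = 100 − % conversion, from ≥3 independent experiments.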

Series [2] deals with T1, 17-beta-hydroxysteroid dehydrogenase type 1 (Homo sapiens). The series can be described thus: Inhibition of human placental 17beta-HSD1 assessed as conversion of [3H]estrone to [3H]17beta-estradiol at 100 nM. The method in brief:
as §1

For the next series, the system named is T47C. The series can be described thus: Stimulation of human […] cell proliferation at 0.1 nM after 8 days by MTT assay. It counts as functional, cell-based.
The nature of series [3]: AUC (0 to tlast) in Wistar rat at 10 mg/kg, po. Format: ADME, organism-based. The note with it: plasma. Details: dose 10 mg/kg, route oral. The method in brief: (§2)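 Four adult male Wistar rats per group given 10 mg/kg orally in labrasol/water (1:1), cassette dosing. Rats were jugular-cannulated under ketamine/xylazine and sampled freely moving at 1, 2, 3, 4, 6, 8, 10 and 24 h. Plasma stored at -20 °C and quantified by HPLC-MS/MS (ESI triple quadrupole).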

Series [4] can be described thus: AUC (0 to infinity) in Wistar rat at 10 mg/kg, po. It counts as ADME, organism-based. On the set-up: dose 10 mg/kg, route oral, time infinity. The note with it: plasma. The method in brief:
as §2

A short description of series [5]: Cmax in Wistar rat at 10 mg/kg, po. Format: ADME, organism-based. On the set-up: dose 10 mg/kg, route oral. Particulars: in vivo. The method in brief:
as §2

The test system of series [6] is Rattus norvegicus. The series can be described thus: Clast in Wistar rat at 10 mg/kg, po. Details: dose 10 mg/kg, route oral. Format: ADME, organism-based. Particulars: in vivo. In a few lines:
as §2

Series [7] in a line: Tmax in Wistar rat at 10 mg/kg, po. Format: ADME, organism-based. On the set-up: dose 10 mg/kg, route oral. The note with it: in vivo. The method in brief: as §2
A short description of series [8]: Stimulation of human […] cell proliferation at 100 nM after 8 days by MTT assay relative to 17-beta estradiol. Format: functional. (Tetrazolium assays rely on reduction of a dye to a coloured formazan, in cell work by metabolically active cells.)
A short description of series [9]: Terminal half life in Wistar rat at 10 mg/kg, po. It counts as ADME, organism-based. Details: dose 10 mg/kg, route oral. Particulars: in vivo. The method in brief: as §2
The subject of series [10] is Rattus norvegicus. The series can be described thus: Tlast in Wistar rat at 10 mg/kg, po. On the set-up: dose 10 mg/kg, route oral. Particulars: in vivo. It counts as ADME, organism-based. The method in brief:
as §2

In series [11] the target is T2, 17-beta-hydroxysteroid dehydrogenase type 2 (Homo sapiens) (UniProt P37059).
T2 sequence (whole entry): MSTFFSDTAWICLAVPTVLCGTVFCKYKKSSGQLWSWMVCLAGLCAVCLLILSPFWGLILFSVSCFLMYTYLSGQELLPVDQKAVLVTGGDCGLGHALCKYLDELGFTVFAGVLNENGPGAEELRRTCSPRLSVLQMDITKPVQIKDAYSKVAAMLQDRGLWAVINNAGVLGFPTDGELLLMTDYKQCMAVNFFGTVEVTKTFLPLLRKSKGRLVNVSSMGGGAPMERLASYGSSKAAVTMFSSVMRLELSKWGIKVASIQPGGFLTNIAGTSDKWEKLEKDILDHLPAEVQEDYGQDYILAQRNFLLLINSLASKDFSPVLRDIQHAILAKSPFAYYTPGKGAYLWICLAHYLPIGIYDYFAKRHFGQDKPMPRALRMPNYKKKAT
The series can be described thus: Inhibition of human recombinant expressed in Sf9 cells 17beta-HSD2 assessed as conversion of [3H]17beta-estradiol to [3H]estrone at 1 uM. The method in brief:
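Microsomes from Sf9 cells infected with baculovirus. Incubated with 30 nM [3H]E2 and 1 mM NAD+ in 20 mM KH2PO4, pH 7.4, for 30 min at room temperature, with 1% DMSO. Stopped with 10% trichloroacetic acid. E1/E2 radioactivity used for conversion; inhibition = 100 − % conversion, from two independent experiments.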

Series [12] addresses T3, 17-beta-hydroxysteroid dehydrogenase type 1 (Homo sapiens, UniProt P14061).
T3 sequence (P14061 whole entry): T1 sequence (whole entry)
The series can be described thus: Inhibition of human placental 17beta-HSD1 assessed as conversion of [3H]estrone to [3H]17beta-estradiol.

Series [13] addresses T4, 17-beta-hydroxysteroid dehydrogenase type 2 (Homo sapiens, UniProt P37059).
T4 sequence (P37059 whole entry): T2 sequence (whole entry)
The series can be described thus: Inhibition of human placental 17beta-HSD2 assessed as conversion of [3H]17beta-estradiol to [3H]estrone. The method in brief:
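Human placental microsomal fraction incubated with NAD+ (1500 µM), test compound and unlabeled plus [3H]E2 (final 500 nM) for 20 min at 37 °C. The reaction was stopped with HgCl2 and extracted with ether. E1 and E2 were separated by HPLC with radioflow detection. Percent conversion was used to derive inhibition. Values are the mean of three determinations; IC50 was measured for selected compounds.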

`N#Cc1cc(-c2cccc(O)c2)cc2ccc(O)cc12`: the inhibition in series [1] was found to be 53%. In addition, the inhibition entry in [2] was “inactive”.
For the molecule `C[C@]12CC[C@@H]3c4ccc(O)cc4CC[C@H]3[C@@H]1CC[C@@H]2O`, the outcome in the series on T47C was Active.
On to `O=S(=O)(c1ccccc1)c1c(O)ccc2cc(-c3cccc(O)c3)ccc12`, for which the inhibition in series [1] turned out to be 33%.
The same measure, in the same setting: the value for `Cc1ccc(S(=O)(=O)c2c(O)ccc3cc(-c4cccc(O)c4)ccc23)cc1` was 75%.
For `Oc1cccc(-c2ccc3cc(O)ccc3c2)c1`, the AUC(0-t) in series [3] came out at 29700 ng·h/mL. The AUC(0-inf) in series [4] turned out to be 30700 ng·h/mL. This molecule had a Cmax in series [5] of 2230 ng/mL. In addition, the Cz in the series with Rattus norvegicus [6] came to 159 ng/mL. Further, in series [7], the time of peak concentration (Tmax) was 6 h. Further, the Activity in series [8] was found to be 41%. For the same molecule, the half-life in [9] is 4 h. For the same molecule, the tz in the series on Rattus norvegicus [10] was 24 h.
In the case of `CNC(=O)CCc1c(O)ccc2cc(-c3cccc(O)c3)ccc12`, in [11], the inhibition came to 36%.
In series [3], `Oc1cccc(-c2ccc3c(-c4ccccc4)c(O)ccc3c2)c1` registered an AUC(0-t) of 11700 ng·h/mL. The same molecule showed an AUC(0-inf) in [4] of 12700 ng·h/mL. In [5], this molecule came in with a Cmax of 860 ng/mL. In addition, the Cz in the series with Rattus norvegicus [6] was determined as 115 ng/mL. Moreover, the negative logarithm of the IC50 (pIC50) in [12] is 7.70. For the same molecule, in series [7], the Tmax was determined as 4 h. In series [8], the Activity was 39%. Further, the half-life in series [9] was 6 h. The tz in the series with Rattus norvegicus [10] worked out at 24 h.
As to `Cc1nnc(NC(=O)c2c(O)ccc3cc(-c4cccc(O)c4)ccc23)s1`, the inhibition in [1] was 73%.
For `O=C(Nc1ccccn1)c1c(O)ccc2cc(-c3cccc(O)c3)ccc12`, the result in [1] and in series [2] was inactive.
As to `O=C(Nc1ncccn1)c1c(O)ccc2cc(-c3cccc(O)c3)ccc12`, the result in [1] and in series [2] was inactive.
Turning to `N#Cc1cc(O)cc2ccc(-c3cccc(O)c3)cc12`, the inhibition in [1] was found to be 99%; in [2], 73%.
For the molecule `Oc1cccc(-c2ccc3c(Br)c(O)ccc3c2)c1`, the pIC50 is 7.40 in [12] and 6.19 in series [13].
